The source made the active and inactive calls. The calls are words filed in the database; no cut-off is given here.
Assays:
Rattus norvegicus [1] = test: Increase in [1-14C]palmitoyl-CoA oxidation in Wistar rat liver homogenate at 250 uM, po after 6 days; format: functional, organism-based
Procedure, shortened: (§1)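 Rats were dosed by gastric intubation for 6 days with 85 or 250 µmol TTA-equivalent in 0.5% CMC, with palmitic acid controls. Liver was homogenized in 0.25 M sucrose, 10 mM HEPES pH 7.4, 1 mM EDTA at 0-4 °C. Palmitoyl-CoA oxidation was read as acid-soluble products from [1-14C]-palmitoyl-CoA in the postnuclear fraction. Mean ± SD, n=5.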

Rattus norvegicus [2] = test: Effect on fatty acid composition in Wistar rat assessed as change in liver saturated fatty acid level at dose equivalent to 250 umol of tetradecylthioacetic acid, po after 6 days; format: functional
Procedure, shortened: (§2)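 Male Wistar rats were gavaged once daily for 6 days with compound in 0.5% CMC at 85 or 250 µmol TTA-equivalent per animal. Controls received palmitic acid. Liver was homogenized in 0.25 M sucrose/10 mM HEPES pH 7.4/1 mM EDTA at 0-4 °C. Lipids were extracted with chloroform:methanol 2:1 and spiked with 21:0 internal standard. Fatty acids were BF3-methanol transesterified and quantified as wt%. Values are mean ± SD, n=5.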

Rattus norvegicus [3] = test: Effect on fatty acid composition in Wistar rat assessed as change in liver LCPUFA, n-6 level at dose equivalent to 85 umol of tetradecylthioacetic acid, po after 6 days; format: functional; procedure, shortened: as §2
Rattus norvegicus [4] = test: Effect on fatty acid composition in Wistar rat assessed as change in liver MUFA level at dose equivalent to 85 umol of tetradecylthioacetic acid, po after 6 days; format: functional; procedure, shortened: as §2
Rattus norvegicus [5] = test: Effect on fatty acid composition in Wistar rat assessed as change in liver 18;2, n-6 level at dose equivalent to 250 umol of tetradecylthioacetic acid, po after 6 days; format: functional; procedure, shortened: as §2
Rattus norvegicus [6] = test: Effect on fatty acid composition in Wistar rat assessed as change in plasma LCn-6/18:2 level at dose equivalent to 250 umol of tetradecylthioacetic acid, po after 6 days; format: functional
Rattus norvegicus [7] = test: Induction of PPAR-alpha-regulated fatty acyl-CoA oxidase activity in po dosed Wistar rat after 6 days; format: functional, organism-based
Procedure, shortened: (§3)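 Rats were dosed by gastric intubation for 6 days at 85 or 250 µmol TTA-equivalent in 0.5% CMC, with palmitic acid controls. Fatty acyl-CoA oxidase was measured in the liver postnuclear fraction by a coupled assay, following H2O2 production as the rise in dichlorofluorescein absorbance with palmitoyl-CoA. Mean ± SD, n=5.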

Rattus norvegicus [8] = test: Increase in [1-14C]palmitoyl-CoA oxidation in po dosed Wistar rat liver homogenate after 6 days; format: functional, organism-based; procedure, shortened: as §1
Rattus norvegicus [9] = test: Induction of PPAR-alpha-regulated CPT2 activity in po dosed Wistar rat after 6 days; format: functional, organism-based
Procedure, shortened: (§4)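 Wistar rats were dosed orally for 6 days (85 or 250 µmol TTA-equivalent in 0.5% CMC; palmitic acid controls). CPT-II activity was measured in the liver mitochondrial fraction, prepared from sucrose/HEPES pH 7.4/EDTA homogenate at 0-4 °C. Means ± SD from 5 rats per group.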

Rattus norvegicus [10] = test: Effect on fatty acid composition in Wistar rat assessed as change in liver LCn-6/18:2 level at dose equivalent to 85 umol of tetradecylthioacetic acid, po after 6 days; format: functional; procedure, shortened: as §2
Rattus norvegicus [11] = test: Induction of PPAR-alpha-regulated mitochondrial fatty acyl-CoA oxidase activity in Wistar rat at dose equivalent to 250 umol of tetradecylthioacetic acid, po after 6 days relative to control; format: functional; conditions: in the assay text read “peroxisomal fatty acyl-CoA oxidase” for “mitochondrial fatty acyl-CoA oxidase”; procedure, shortened: as §3
Rattus norvegicus [12] = test: Effect on fatty acid composition in Wistar rat assessed as change in liver PUFA level at dose equivalent to 85 umol of tetradecylthioacetic acid, po after 6 days; format: functional; procedure, shortened: as §2
Rattus norvegicus [13] = test: Effect on fatty acid composition in Wistar rat assessed as change in plasma saturated fatty acid level at dose equivalent to 85 umol of tetradecylthioacetic acid, po after 6 days; format: functional
Rattus norvegicus [14] = test: Decrease in plasma triacylglycerol level in Wistar rat at dose equivalent to 250 umol of tetradecylthioacetic acid, po after 6 days relative to control; format: functional; design: scale not given: the % may be the effect or the level left
Procedure, shortened: (§5)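 Male Wistar rats (170-210 g), housed in pairs with chow and water, were gavaged once daily for 6 days with test lipid in 0.5% (w/v) carboxymethylcellulose at 85 or 250 µmol TTA-equivalent per animal. Controls received palmitic acid in CMC. Plasma triacylglycerol and cholesterol were measured with an enzymatic kit, and liver levels were also determined. Values are mean ± SD, n=5 rats.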

Rattus norvegicus [15] = test: Effect on fatty acid composition in Wistar rat assessed as change in plasma PUFA level at dose equivalent to 85 umol of tetradecylthioacetic acid, po after 6 days; format: functional
Rattus norvegicus [16] = test: Effect on fatty acid composition in Wistar rat assessed as change in liver LCPUFA, n-6 level at dose equivalent to 250 umol of tetradecylthioacetic acid, po after 6 days; format: functional; procedure, shortened: as §2
Rattus norvegicus [17] = test: Effect on fatty acid composition in Wistar rat assessed as change in plasma LCPUFA, n-6 level at dose equivalent to 85 umol of tetradecylthioacetic acid, po after 6 days; format: functional
Rattus norvegicus [18] = test: Effect on fatty acid composition in Wistar rat assessed as change in plasma MUFA level at dose equivalent to 85 umol of tetradecylthioacetic acid, po after 6 days; format: functional
Rattus norvegicus [19] = test: Decrease in plasma triacylglycerol level in po dosed Wistar rat after 6 days; format: functional, organism-based; procedure, shortened: as §5
Rattus norvegicus [20] = test: Induction of PPAR-alpha-regulated CPT2 activity in po dosed Wistar rat after 6 days relative to control; format: functional; procedure, shortened: as §4
Rattus norvegicus [21] = test: Decrease in liver triacylglycerol level in Wistar rat at dose equivalent to 250 umol of tetradecylthioacetic acid, po after 6 days relative to control; format: functional; design: scale not given: the % may be the effect or the level left; procedure, shortened: as §5
Rattus norvegicus [22] = test: Decrease in liver cholesterol level in Wistar rat at dose equivalent to 250 umol of tetradecylthioacetic acid, po after 6 days relative to control; format: functional; design: scale not given: the % may be the effect or the level left; procedure, shortened: as §5
Rattus norvegicus [23] = test: Plasma concentration in Wistar rat assessed as tetradecylthioacetic acid at dose equivalent to 85 umol of tetradecylthioacetic acid, po after 6 days; format: ADME, organism-based; conditions: in vivo, 144 h
Rattus norvegicus [24] = test: Effect on fatty acid composition in Wistar rat assessed as change in plasma LCPUFA, n-6 level at dose equivalent to 250 umol of tetradecylthioacetic acid, po after 6 days; format: functional
Rattus norvegicus [25] = test: Effect on fatty acid composition in Wistar rat assessed as change in plasma saturated fatty acid level at dose equivalent to 250 umol of tetradecylthioacetic acid, po after 6 days; format: functional
Rattus norvegicus [26] = test: Effect on fatty acid composition in Wistar rat assessed as change in liver MUFA level at dose equivalent to 250 umol of tetradecylthioacetic acid, po after 6 days; format: functional; procedure, shortened: as §2
Rattus norvegicus [27] = test: Effect on fatty acid composition in Wistar rat assessed as change in liver 18;2, n-6 level at dose equivalent to 85 umol of tetradecylthioacetic acid, po after 6 days; format: functional; procedure, shortened: as §2
Rattus norvegicus [28] = test: Effect on fatty acid composition in Wistar rat assessed as change in liver PUFA level at dose equivalent to 250 umol of tetradecylthioacetic acid, po after 6 days; format: functional; procedure, shortened: as §2
Rattus norvegicus [29] = test: Effect on fatty acid composition in Wistar rat assessed as change in plasma LCn-6/18:2 level at dose equivalent to 85 umol of tetradecylthioacetic acid, po after 6 days; format: functional
Rattus norvegicus [30] = test: Induction of PPAR-alpha-regulated HMG-CoA synthase activity in po dosed Wistar rat after 6 days; format: functional, organism-based
Procedure, shortened: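 Wistar rats were gavaged daily for 6 days at 85 or 250 µmol TTA-equivalent in 0.5% CMC, with palmitic acid controls. HMG-CoA synthase activity was assayed in the liver postnuclear fraction by the Clinkenbeard method. Mean ± SD, 5 rats/group.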

Compound: CCCCCCCCCCCCCCSCC(=O)OC[C@H](COP(=O)([O-])OCC[N+](C)(C)C)OC(=O)CSCCCCCCCCCCCCCC [PHOSPHATIDYLCHOLINE]
- Activity (Rattus norvegicus [1]): inactive
- Activity (Rattus norvegicus [2]): 39.22%
- Activity (Rattus norvegicus [3]): 26.13%
- Activity (Rattus norvegicus [4]): 16.66%
- Activity (Rattus norvegicus [5]): 8.79%
- Activity (Rattus norvegicus [6]): 1.25%
- Activity (Rattus norvegicus [7]): Dose-dependent effect
- Activity (Rattus norvegicus [8]): Dose-dependent effect
- Activity (Rattus norvegicus [9]): Dose-dependent effect
- Activity (Rattus norvegicus [10]): 2.19%
- fold change (FC) (Rattus norvegicus [11]): 5
- Activity (Rattus norvegicus [12]): 4.91%
- Activity (Rattus norvegicus [13]): 35.65%
- Activity (Rattus norvegicus [14]): 60%
- Activity (Rattus norvegicus [15]): 2.42%
- Activity (Rattus norvegicus [16]): 30.3%
- Activity (Rattus norvegicus [17]): 19.06%
- Activity (Rattus norvegicus [18]): 22.53%
- Activity (Rattus norvegicus [19]): Dose-dependent effect
- fold change (FC) (Rattus norvegicus [20]): 3
- Activity (Rattus norvegicus [21]): 25%
- Activity (Rattus norvegicus [22]): 20%
- Drug uptake (Rattus norvegicus [23]): 0.9%
- Activity (Rattus norvegicus [24]): 22.07%
- Activity (Rattus norvegicus [25]): 35.25%
- Activity (Rattus norvegicus [26]): 16.33%
- Activity (Rattus norvegicus [27]): 11.99%
- Activity (Rattus norvegicus [28]): 4.05%
- Activity (Rattus norvegicus [29]): 0.97%
- Activity (Rattus norvegicus [30]): Dose-dependent effect

Source: ChEMBL document CHEMBL1140904, “Synthesis and analysis of novel glycerolipids for the treatment of metabolic syndrome” (J Med Chem, 2009)
